Measurements reported in ChEMBL document CHEMBL5724801, “EUbOPEN Chemogenomics Library - Multiplex” (2024).
“And” between values parts separate entries of the source, which are not always exact repeats. Identical values can stand only once.

How the values were obtained:
HEK-293T = experiment: Multiplex assay against HEK293T; format: toxicity, cell-based; settings: human
Method in brief: (§1)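 With compound added, live cells were imaged on a CQ1 microscope at 37°C and 5% CO2; staining with Hoechst33342, BioTracker Green Microtubule Cytoskeleton Dye, MitoTracker Red and Annexin V Alexa Fluor 680 had been done at seeding. The CellPathfinder machine-learning gating scheme split cells into Hoechst high-intensity objects or normal cells, normal cells into healthy, pyknosed or fragmented nuclei, and pyknosed cells into mitotic or apoptotic. The tubulin, mitochondrial-mass and membrane-permeability phenotypes are per cents of healthy-nucleus cells.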

U2OS = experiment: Multiplex assay against U2OS; format: toxicity, cell-based; settings: human; method in brief: as §1
[1] = 24 h, 1 µM, compound concentration 1 uM
[2] = 24 h, 10 µM, compound concentration 10 uM
[3] = 48 h, 1 µM, compound concentration 1 uM
[4] = 48 h, 10 µM, compound concentration 10 uM
[5] = 12 h, 1 µM, compound concentration 1 uM
[6] = 12 h, 10 µM, compound concentration 10 uM

O=c1ccc2ccc(OCCCCN3CCN(c4cccc5sccc45)CC3)cc2[nH]1 [BREXPIPRAZOLE]
Total Cell Count (HEK-293T; [1]): 501 and 449 | Population Apoptotic (%) (HEK-293T; [2]): 91% and 89% | Population Fragmented Nuclei (%) (HEK-293T; [2]): 12% and 10% | Population Healthy Nuclei (%) (HEK-293T; [2]): 37% and 59% | Population Hoechst High Intensity Objects (%) (HEK-293T; [2]): 68% and 46% | Population Membrane Permeable-Phenotype (%) (HEK-293T; [2]): 0% | Population Mitochondria Different-Phenotype (%) (HEK-293T; [2]): 100% and 98% | Population Mitotic Cells (%) (HEK-293T; [2]): 8% and 10% | Population Normal (%) (HEK-293T; [2]): 31% and 53% | Population Pyknosed Nuclei (%) (HEK-293T; [2]): 50% and 30% | Population Tubulin-Different-Phenotype (%) (HEK-293T; [2]): 66% and 57% | Total Cell Count (HEK-293T; [2]): 284 and 180 | Population Apoptotic (%) (HEK-293T; [3]): 49% and 48% | Population Fragmented Nuclei (%) (HEK-293T; [3]): 9% and 12% | Population Healthy Nuclei (%) (HEK-293T; [3]): 80% and 79% | Population Hoechst High Intensity Objects (%) (HEK-293T; [3]): 5% and 3% | Population Membrane Permeable-Phenotype (%) (HEK-293T; [3]): 0% and 1% | Population Mitochondria Different-Phenotype (%) (HEK-293T; [3]): 47% and 36% | Population Mitotic Cells (%) (HEK-293T; [3]): 50% and 51% | Population Normal (%) (HEK-293T; [3]): 94% and 96% | Population Pyknosed Nuclei (%) (HEK-293T; [3]): 10% and 7% | Population Tubulin-Different-Phenotype (%) (HEK-293T; [3]): 28% and 26% | Total Cell Count (HEK-293T; [3]): 679 and 644 | Population Apoptotic (%) (HEK-293T; [4]): 93% and 89% | Population Fragmented Nuclei (%) (HEK-293T; [4]): 19% and 14% | Population Healthy Nuclei (%) (HEK-293T; [4]): 30% and 50% | Population Hoechst High Intensity Objects (%) (HEK-293T; [4]): 67% and 52% | Population Membrane Permeable-Phenotype (%) (HEK-293T; [4]): 0% | Population Mitochondria Different-Phenotype (%) (HEK-293T; [4]): 96% and 97% | Population Mitotic Cells (%) (HEK-293T; [4]): 6% and 10% | Population Normal (%) (HEK-293T; [4]): 32% and 47% | Population Pyknosed Nuclei (%) (HEK-293T; [4]): 50% and 34% | Population Tubulin-Different-Phenotype (%) (HEK-293T; [4]): 51% and 82% | Total Cell Count (HEK-293T; [4]): 269 and 170 | Population Apoptotic (%) (U2OS; [5]): 73% and 55% | Population Fragmented Nuclei (%) (U2OS; [5]): 23% and 16% | Population Healthy Nuclei (%) (U2OS; [5]): 62% and 69% | Population Hoechst High Intensity Objects (%) (U2OS; [5]): 6% and 2% | Population Membrane Permeable-Phenotype (%) (U2OS; [5]): 40% and 32% | Population Mitochondria Different-Phenotype (%) (U2OS; [5]): 19% and 24% | Population Mitotic Cells (%) (U2OS; [5]): 26% and 44% | Population Normal (%) (U2OS; [5]): 93% and 97% | Population Pyknosed Nuclei (%) (U2OS; [5]): 13% and 14% | Population Tubulin-Different-Phenotype (%) (U2OS; [5]): 36% and 30% | Total Cell Count (U2OS; [5]): 178 and 126 | Population Apoptotic (%) (U2OS; [6]): 86% and 82% | Population Fragmented Nuclei (%) (U2OS; [6]): 31% and 21% | Population Healthy Nuclei (%) (U2OS; [6]): 27% and 43% | Population Hoechst High Intensity Objects (%) (U2OS; [6]): 6% and 9% | Population Membrane Permeable-Phenotype (%) (U2OS; [6]): 57% and 53% | Population Mitochondria Different-Phenotype (%) (U2OS; [6]): 82% and 90% | Population Mitotic Cells (%) (U2OS; [6]): 13% and 17% | Population Normal (%) (U2OS; [6]): 93% and 90% | Population Pyknosed Nuclei (%) (U2OS; [6]): 41% and 35% | Population Tubulin-Different-Phenotype (%) (U2OS; [6]): 83% and 95% | Total Cell Count (U2OS; [6]): 220 and 109 | Population Apoptotic (%) (U2OS; [1]): 68% and 66% | Population Fragmented Nuclei (%) (U2OS; [1]): 26% and 12% | Population Healthy Nuclei (%) (U2OS; [1]): 55% and 67% | Population Hoechst High Intensity Objects (%) (U2OS; [1]): 3% | Population Membrane Permeable-Phenotype (%) (U2OS; [1]): 19% and 22% | Population Mitochondria Different-Phenotype (%) (U2OS; [1]): 22% and 28% | Population Mitotic Cells (%) (U2OS; [1]): 31% and 33% | Population Normal (%) (U2OS; [1]): 96% | Population Pyknosed Nuclei (%) (U2OS; [1]): 18% and 19% | Population Tubulin-Different-Phenotype (%) (U2OS; [1]): 18% and 16% | Total Cell Count (U2OS; [1]): 181 and 128 | Population Apoptotic (%) (U2OS; [2]): 93% and 91% | Population Fragmented Nuclei (%) (U2OS; [2]): 30% and 19% | Population Healthy Nuclei (%) (U2OS; [2]): 25% and 26% | Population Hoechst High Intensity Objects (%) (U2OS; [2]): 13% and 22% | Population Membrane Permeable-Phenotype (%) (U2OS; [2]): 47% and 56% | Population Mitochondria Different-Phenotype (%) (U2OS; [2]): 67% and 86% | Population Mitotic Cells (%) (U2OS; [2]): 6% and 8% | Population Normal (%) (U2OS; [2]): 86% and 77% | Population Pyknosed Nuclei (%) (U2OS; [2]): 44% and 54% | Population Tubulin-Different-Phenotype (%) (U2OS; [2]): 76% and 91% | Total Cell Count (U2OS; [2]): 213 and 112 | Population Apoptotic (%) (U2OS; [3]): 64% and 73% | Population Fragmented Nuclei (%) (U2OS; [3]): 21% and 22% | Population Healthy Nuclei (%) (U2OS; [3]): 61% and 56% | Population Hoechst High Intensity Objects (%) (U2OS; [3]): 4% and 2% | Population Mitochondria Different-Phenotype (%) (U2OS; [3]): 12% and 31% | Population Mitotic Cells (%) (U2OS; [3]): 35% and 26% | Population Normal (%) (U2OS; [3]): 95% and 97% | Population Pyknosed Nuclei (%) (U2OS; [3]): 16% and 21% | Population Tubulin-Different-Phenotype (%) (U2OS; [3]): 8% and 18% | Total Cell Count (U2OS; [3]): 240 and 161 | Population Apoptotic (%) (U2OS; [4]): 96% and 100% | Population Fragmented Nuclei (%) (U2OS; [4]): 45% and 29% | Population Healthy Nuclei (%) (U2OS; [4]): 12% and 14% | Population Hoechst High Intensity Objects (%) (U2OS; [4]): 26% and 32% | Population Membrane Permeable-Phenotype (%) (U2OS; [4]): 45% and 70% | Population Mitochondria Different-Phenotype (%) (U2OS; [4]): 30% and 90% | Population Mitotic Cells (%) (U2OS; [4]): 3% and 0% | Population Normal (%) (U2OS; [4]): 73% and 67% | Population Pyknosed Nuclei (%) (U2OS; [4]): 41% and 56% | Population Tubulin-Different-Phenotype (%) (U2OS; [4]): 40% and 90% | Total Cell Count (U2OS; [4]): 215 and 105
